Screens as filed in PubChem BioAssay.
An excerpt weighted towards active compounds, which were near 4.5% of everything screened.
GPR7 antag: blocks human GPR7 receptor signaling; inhibition, % at 4.4 µM; P48145; 1.1% of 290,000 active; GPR7-expressing cells, fluorescence antagonist assay; in the data active = inhibition above about 16%, passing the limit was not always enough;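 also: cells stimulated with the agonist NPW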
TAAR1 antag: antagonists of human TAAR1. Q96RJ0. CHO RD-HGA16 TAAR1, Fluo-8 calcium fluorescence, antagonist. inhibition, % at 3 µM. 1.5% of 360,000 active. AID 624466;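 active = inhibition above a per-plate cutoff, the mean inhibition of test compounds on that plate plus 3 SD, cut at about 49% in these data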
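Test system: hTAAR1-expressing CHO RD-HGA16 cells, Gα16-coupled; Probe or stimulus: EC80 β-phenethylamine stimulus; Compound dosing: single nominal final test compound concentration of 3 µM; Timing: 140 s kinetic read after compound, 140 s after agonist; Signal: Fluo-8 calcium-sensitive fluorescence; Measure: % inhibition of agonist calcium response; Controls: DMSO and EC80 PEA controls.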
CHO parental Ca: counter-screen for OX1R antagonists: effect in parental CHO cells. parental CHO-K1, ATP-induced calcium, Fluo-8 fluorescence. 0.63% of 330,000 active. inhibition, % at 5.6 µM;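 active = inhibition above that plate's mean sample inhibition plus 3 SD, cut at about 26% in these data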
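Assay system – parental CHO cells · Reagent – ATP stimulus · Detection – intracellular calcium via Fluo-8 no-wash fluorescent dye · Evaluation – percent inhibition of ATP-evoked calcium rise, normalized to controls · Controls – ATP wells versus no-ATP DMSO wells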
OX1R antag-1: blocks the human orexin 1 receptor | O43613 | CHO/OX1R cells, Fluo-8 calcium fluorescence, orexin A | inhibition, % at 5 µM | 0.43% of 330,000 active | AID 434989;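 active = inhibition above its plate's threshold, mean inhibition of all tested compounds on the plate plus 3 SD, cut at about 37% in these data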
Target sequence (O43613 whole entry, looked up): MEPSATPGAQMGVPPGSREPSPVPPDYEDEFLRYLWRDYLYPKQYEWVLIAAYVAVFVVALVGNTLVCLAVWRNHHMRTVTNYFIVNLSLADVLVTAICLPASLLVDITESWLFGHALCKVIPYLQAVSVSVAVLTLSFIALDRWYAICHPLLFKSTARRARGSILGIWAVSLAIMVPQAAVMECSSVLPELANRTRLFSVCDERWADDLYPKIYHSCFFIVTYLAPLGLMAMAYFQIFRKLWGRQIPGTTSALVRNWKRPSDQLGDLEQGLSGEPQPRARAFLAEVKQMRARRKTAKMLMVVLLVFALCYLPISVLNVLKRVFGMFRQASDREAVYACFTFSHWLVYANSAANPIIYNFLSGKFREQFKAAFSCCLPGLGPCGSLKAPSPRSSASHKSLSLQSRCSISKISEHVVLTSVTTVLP
OX1R antag-2: OX1R (human) antagonism; inhibition, % at 6.6 µM; OX1R-expressing cells, FRET antagonist read-out; 1.8% of 330,000 active; O43613; in the data active = inhibition mostly above about 38%, no sharp cut-off; inactive = mostly below about 40%
TAAR1 agonist: human TAAR1 agonism; activation, % at 3 µM; 0.99% of 360,000 active; AID 624467; CHO RD-HGA16 TAAR1, Fluo-8 calcium fluorescence; vehicle wells 0%, saturating PEA agonist 100%;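 active = activation above the mean activation of all test compounds in the run plus 3 SD, cut at about 38% in these data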
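test system = CHO RD-HGA16 cells carrying human TAAR1 plus Gα16 | schedule = 17-24 h seeding, 75 min 37 °C dye, 30 min RT | compound dosing = 3 µM single concentration | control set = DMSO and PEA EC100 | replicates = n 1 | signal = Fluo-8 fluorescence, 5 s baseline then 140 s kinetic read | measure = percent activation vs PEA EC100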
TAAR1 ag conf: confirmation of human TAAR1 agonists; shares compounds with TAAR1 agonist; CHO RD-HGA16 TAAR1, Fluo-8 calcium fluorescence; scaled: DMSO 0%, maximal phenethylamine 100%; activation, % at 3 µM; 82% of 2,400 active;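 active = activation above a cutoff set at the run's mean compound activation plus 3 SD, cut at about 39% in these data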
Ga16 ag counter: nonselective agonist in parental cells, TAAR1 agonist counter-screen. shares compounds with TAAR1 agonist. CHO-Ga16 parental, Fluo-8 calcium fluorescence; normalized to maximal ATP response, DMSO zero. activation, % at 3 µM. 50% of 2,400 active. AID 651787;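 active = activation above the run cutoff, the mean activation over all tested wells plus 3 SD, cut at about 12% in these data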
TAAR1 desens: counter-screen for human TAAR1 agonists: agonists that desensitize TAAR1 | shares compounds with TAAR1 agonist | CHO RD-HGA16 hTAAR1, Fluo-8 calcium, beta-PEA response inhibition | inhibition, % at 3 µM | 46% of 2,400 active | AID 651951;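 active = inhibition above the run cutoff, the mean inhibition of all test compounds plus 3 SD, cut at about 49% in these data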;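 also: beta-PEA stimulus applied at its EC80; loss of beta-PEA calcium signal after compound pretreatment read as receptor desensitization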
Ga16 antag count: nonselective Ga16 antagonist in TAAR1 agonist counter-screen; shares compounds with TAAR1 agonist; CHO-Ga16 ATP-induced calcium, Fluo-8 fluorescence; inhibition, % at 3 µM; 39% of 2,400 active; AID 651952;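 active = inhibition above the plate's mean compound inhibition plus 3 SD, computed per plate, cut at about 22% in these data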
A number is an active result; - = inactive; . = no result shown.

SMILES	GPR7 antag	TAAR1 antag	CHO parental Ca	OX1R antag-1	OX1R antag-2	TAAR1 agonist	TAAR1 ag conf	Ga16 ag counter	TAAR1 desens	Ga16 antag count
OCc1ccccc1SSc1ccccc1CO	.	-	-	-	-	58.0	-	19.3	-	-
C[C@H](CO)N1C[C@H](C)[C@H](CN(C)S(=O)(=O)c2cccc(C#N)c2)OCc2cnnn2CCCC1=O	.	-	.	.	.	-	.	.	.	.
O=C(NCc1ccc2c(c1)OCO2)C(=O)NCC1OCCCN1S(=O)(=O)c1ccccc1 (stereo not drawn)	.	-	.	.	.	-	.	.	.	.
CCCC#Cc1cnc2c(c1)C(=O)N([C@H](C)CO)C[C@H](C)[C@@H](CN(C)C(=O)CCN1CCCCC1)O2	.	-	.	.	.	-	.	.	.	.
O=C1/C(=C/c2ccc(N3CCCC3)cc2)NC(=S)N1C1CC1	-	99	58	106	-	177	58	61	71	71
O=S1(=O)N=C(N2CCc3ccccc3C2)c2ccccc21	-	-	-	-	-	63	61	-	-	-
O=c1c2ccccc2n(CC(O)CN2CCCCC2)c2ccccc12 (stereo not drawn)	-	-	-	-	-	-	.	.	.	.
CCCCCCn1c(=O)[nH]c2nc3cc(N)ccc3nc2c1=O	-	57	51	75	-	118	95	96	68	67
CCOc1cccc(-c2c(C(=O)N/N=C/c3ccoc3)nnn2-c2nonc2N)c1	-	-	-	-	-	83.3	73.1	32.3	-	-
CN(CCNC(=O)c1ccc(CS(=O)(=O)c2ccc(Br)cc2)o1)CCc1ccccc1	-	-	-	-	-	53	51	-	-	-
Cc1ccc(/C=N/Nc2nc(N3CCCCC3)nc(N3CCCCC3)n2)o1	-	-	-	-	-	-	.	.	.	.
CC(C)[C@H](NC(=O)c1ccc(Cl)c(Cl)c1)C(=O)N1CCC[C@H]1C(=O)NCCc1ccccc1Cl	.	80.0	.	.	.	53.4	81.8	-	97.5	-
CCOC(=O)c1c(NC(=O)CSc2nnc(C)s2)sc2c1CCCCC2	-	-	52.1	53.7	-	57.7	40.1	23.1	-	-
CCOC(=O)N[C@H](C(=O)N1CCC[C@H]1C(=O)NC1CCCC1)c1ccccc1	.	-	.	.	.	-	.	.	.	.
CCN(CC(=O)Nc1c(F)cccc1F)C(=O)CCc1nc2ccccc2c(=O)[nH]1	.	-	-	-	-	-	.	.	.	.
CCCCN(C=O)c1c(CC)nc2c(OCCOc3ccccc3)cccn12	.	-	.	.	.	-	.	.	.	.
CC(=O)N(Cc1ccc(F)cc1)C1=C(NCCc2ccccc2)C(=O)c2ccccc2C1=O	-	-	-	-	-	50.1	-	-	-	-
CCOc1ccc(S(=O)(=O)Nc2ccc(C(=O)N3CCCC3)cc2)cc1	-	-	-	-	-	-	.	.	.	.
CCCCCCCCN1C(=O)[C@@H](CC(=O)NCC23CC4CC(CC(C4)C2)C3)C[C@@]2(C(=O)OC)C1=C[C@H](C1CCCC1)O[C@@H]2C	.	-	.	.	.	-	.	.	.	.
CCCc1c(-c2ccc(Cl)cc2)ncn1CCc1ccccc1OC	.	52.1	.	.	.	55.9	82.1	14.9	83.3	26.4
CC(C)(C)C(=O)c1c(N)[nH]c(C(=O)c2ccccc2)c1-c1ccccc1Br	.	-	.	.	.	-	.	.	.	.
CC(C)n1c(=O)c2ccccc2n1Cc1cn(Cc2cccnc2)nn1	.	-	.	.	.	-	.	.	.	.
Cc1ccc(S(=O)(=O)N2CCCCC2)cc1NC(=O)c1ccc(=O)[nH]c1	.	-	.	.	.	-	.	.	.	.
CCCOc1cc(C)c(S(=O)(=O)N2CCN(C)CC2)cc1C	-	-	-	-	-	46	42	-	-	-
O=C(NC(c1cccnc1)c1ccc2c(c1)OCO2)C1CCN(CCOc2ccc(Cl)cc2Cl)CC1 (stereo not drawn)	.	-	.	.	.	-	.	.	.	.
SMILES	GPR7 antag	TAAR1 antag	CHO parental Ca	OX1R antag-1	OX1R antag-2	TAAR1 agonist	TAAR1 ag conf	Ga16 ag counter	TAAR1 desens	Ga16 antag count
Cc1cccc(NS(=O)(=O)c2cccc3nsnc23)c1	-	-	-	-	-	-	.	.	.	.
O=C(O)CCc1ccc(-c2cccs2)n1CCC(=O)O	-	-	-	-	-	-	.	.	.	.
O=C(Cc1ccc([N+](=O)[O-])cc1)N1CCc2ccccc2C1	-	-	-	-	-	54.7	74.0	-	-	-
CCC1CCc2sc(C(=O)NCC(c3ccc(OC)cc3)N3CCCC3)cc2C1 (stereo not drawn)	.	-	-	-	-	46	42	-	-	-
C=CCOC(=O)C(=O)/C=C/c1coc2ccccc2c1=O	-	-	-	-	-	53	-	23	-	-
COc1ccc(Cc2c(C(C)(C)C)nc3c(C)cc(Br)cn23)c(C)c1	.	-	.	.	.	-	.	.	.	.
C=CC[C@H](CC(=O)N(CCO)Cc1ccccc1)C(=O)NCCOC(=O)[C@@H](CC=C)Cc1ccc(F)cc1	.	-	-	-	-	-	.	.	.	.
Cc1cc(F)ccc1C(O)c1ncc(-c2ccccc2C(F)(F)F)[nH]1 (stereo not drawn)	.	-	.	.	.	-	.	.	.	.
Cc1ccc(C(=O)Nc2nnc([C@H]3C[C@H](O)[C@@H](CO)O3)s2)cc1	.	-	.	.	.	-	.	.	.	.
NC(=O)CSc1nnc(-c2ccccn2)n1Cc1ccco1	-	-	-	-	-	-	.	.	.	.
COC(=O)[C@H]1[C@@H](O)[C@@]2(O)c3c(OC)cc(OC)cc3O[C@@]2(c2ccc(OC)cc2)[C@@H]1c1ccc(F)cc1	.	-	.	.	.	-	.	.	.	.
Cc1ccccc1NC(=S)NCCc1ccccc1	-	-	-	-	-	48.7	81.7	-	-	-
COc1cccc(-c2c(C(=O)N/N=C(\C)c3ccco3)nnn2-c2nonc2N)c1	-	-	-	-	-	115.5	128.4	88.4	48.7	-
Nc1[nH]c(C(=O)c2ccccc2)c(-c2ccc(Cl)cc2)c1C(=O)c1c[nH]c2ccc(F)cc12	.	-	.	.	.	-	.	.	.	.
CCCCCC(=O)NNC(=O)c1c(O)c2ccccc2n(CC)c1=O	-	-	-	-	-	48	-	24	-	-
O=C1NC[C@H](CCCCN2C[C@H](Cc3ccc(O)cc3)N(CCc3ccccc3)C(=O)C2=O)N(CCc2ccc(O)cc2)C1=O	.	-	.	.	.	-	.	.	.	.
COc1ccc(OC)c(-c2csc(NC(=O)C3COc4ccccc4O3)n2)c1 (stereo not drawn)	-	-	-	-	-	-	.	.	.	.
